Bioassay records (PubChem)
Shown are actives, neighbours in structure and some others; about 8.2% of the full set was active somewhere.
M1 antagonist = M1 muscarinic receptor (rat) antagonism; P08482; CHO-M1 cells, Fluo-4 calcium, ACh EC80 antagonist mode; active compounds read low; B-score at 10 µM; 3.4% of 64,000 active; AID 628;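 active = calcium fluorescence response, raw or row-and-column corrected B-score, differing from the plate sample mean either way at a set confidence level, mostly lower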
M1 agonist = agonists of M1 muscarinic receptor. CHO-M1 cells, Fluo-4 calcium fluorescence, agonist mode; active compounds read high. B-score at 10 µM. 3% of 64,000 active. AID 626;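 active = fluorescence rise, raw or as B-score row- and column-corrected plate score, outside the 99.7% band of its plate's samples, either direction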
SF-1 act = SF-1 (human) activation; Q13285; CHO-K1 Gal4-SF-1 LBD luciferase reporter; % increase over DMSO SF-1-specific signal; activation, % at 10 µM; 1.9% of 65,000 active; AID 522;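 active = activation above the mean activation of all tested compounds plus 3 SD, cut at about 50% in these data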
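Assay system: CHO-K1 cells co-transfected with Gal4 DBD–human SF-1 LBD, 5xGal4 luciferase reporter; doses: 10 µM only; incubation: 20 h compound exposure at 37 °C after 1 h cell settling; signal: luciferase light emission; evaluation: percent activation versus DMSO; repeats: one test per compound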
D1 allo mod = allosteric modulators of human D1 dopamine receptor | AID 641 | B-score at 10 µM | P21728 | HEK293 D1, CRE-luciferase, dopamine EC30 potentiation; actives deviate in either direction | 5.9% of 58,000 active;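 active = luminescence count or its row- and column-corrected plate score outside the 99.7% band of the plate's sample wells, on either side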
RORa activator = activators of human nuclear receptor RORA | P35398 | CHO-K1 Gal4-RORA LBD luciferase reporter, luminescence; percent increase over mock-subtracted basal signal | activation, % at 10 µM | 1.5% of 65,000 active | AID 560;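 active = activation above the mean of all tested compounds plus 3 SD, cut at about 49% in these data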;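 also: 0% = DMSO-treated RORA cells and 100% = added signal equal to DMSO minus mock-transfected cells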
Target sequence (P35398 whole entry, looked up, the tested form may be a part): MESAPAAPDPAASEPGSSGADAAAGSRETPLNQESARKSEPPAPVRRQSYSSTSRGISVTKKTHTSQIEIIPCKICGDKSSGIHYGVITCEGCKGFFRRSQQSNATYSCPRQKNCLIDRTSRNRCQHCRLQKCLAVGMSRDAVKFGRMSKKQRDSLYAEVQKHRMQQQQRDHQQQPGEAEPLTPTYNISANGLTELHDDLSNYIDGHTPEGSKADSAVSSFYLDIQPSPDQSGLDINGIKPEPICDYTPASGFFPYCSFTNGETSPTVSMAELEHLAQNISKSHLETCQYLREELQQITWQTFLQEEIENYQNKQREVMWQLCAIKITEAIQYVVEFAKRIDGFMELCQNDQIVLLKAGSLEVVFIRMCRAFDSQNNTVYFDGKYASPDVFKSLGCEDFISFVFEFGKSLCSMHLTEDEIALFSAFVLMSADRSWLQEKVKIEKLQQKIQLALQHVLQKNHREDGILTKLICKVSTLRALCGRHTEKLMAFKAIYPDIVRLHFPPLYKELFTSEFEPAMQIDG
HePTP inh = inhibitors of human HePTP phosphatase | P35236 | recombinant HePTP phosphatase activity, OD absorbance | inhibition, % at 20 µM | 0.64% of 110,000 active | AID 521; in the data active = inhibition above about 50%;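 also: plate controls were vehicle for no effect and reference inhibitor for full effect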
Active calls of the source: *; . = not tested or not shown.

SMILES	M1 antagonist	M1 agonist	SF-1 act	D1 allo mod	RORa activator	HePTP inh
CN1CCN(c2ccc(NC(=O)COc3ccccc3Cl)cc2)CC1	.	.	-15	-4.1*	-20	-11
CN(c1ccccc1)c1ccc(/C=C2\C(=O)ON=C2c2ccccc2)cc1	.	.	.	.	.	13
Cc1ccc(NC(=O)CC2Nc3ccccc3NC2=O)cc1Cl (stereo not given)	-0.018	-1.1	0	0.36	-1	-6
CCOc1ccc(NC(=O)CN(c2ccc(C)cc2)S(C)(=O)=O)cc1	.	.	.	.	.	-6
Cc1cc(C)n(-c2nc3ccccc3nc2Nc2ccc3c(c2)OCO3)n1	0.0022	0.72	-35	.	20	-8
O=S(=O)(Nc1cccnc1)c1ccc(F)cc1	.	.	.	.	.	-2
COc1ccccc1NC(=O)CSc1nnc(-c2ccc(C)cc2)o1	0.15	1.2	57*	.	41	6
NC1=NC(=O)C(Cc2cccc(C(F)(F)F)c2)S1 (stereo not given)	.	.	.	.	.	4
O=C(Nc1ccc(NC(=O)C23CC4CC(CC(C4)C2)C3)cn1)c1ccco1	-1.7	0.28	90*	-2	28	11
CCN(CCCNC(=O)c1cn(CC)c2ccc(S(=O)(=O)N(C)C)cc2c1=O)c1cccc(C)c1	-0.54	0.14	10	2.8	62*	0
Cc1ccc(-c2ccc(=O)n(CCC(=O)NCc3ccccn3)n2)cc1	-0.36	0.15	-4	0.81	-6	5
C=CCc1cccc2cc(C(=O)Nc3ccc(S(=O)(=O)Nc4nnc(CC)s4)cc3)c(=O)oc12	.	.	.	.	.	103*
O=C(CCSCCC(=O)N1CCCC1)N1CCCC1	1.7	0.19	-17	-1.6	-19	10
COC(=O)c1ccc(NC(=O)c2ccc3c(c2)OCO3)cc1	-0.19	0.16	53*	-0.23	46	2
O=C(NCC1CCCO1)c1cc(-c2ccccc2)on1 (stereo not given)	0.24	-2.7	68*	0.27	91*	12
CCOC(=O)c1cnc(Nc2nc3ccccc3o2)nc1CSc1nnc(C)s1	0.023	-0.45	35	-0.12	58*	.
O=C1SC(Nc2ccc(O)cc2)C(=O)N1c1ccccc1 (stereo not given)	.	.	.	.	.	8
Clc1ccccc1-c1nc(-c2ccccc2)n[nH]1	0.1	-0.018	18	0.072	61*	8
COc1ccc(OC)c(C2C(C(=O)/C=C/c3ccccc3)=C(O)C(=O)N2CCCCCC(=O)O)c1 (stereo not given)	.	.	.	.	.	78*
O=C(c1cc2ccccc2oc1=O)N1CCSC1c1ccco1 (stereo not given)	1.7	-0.97	9	-0.2	-14	12
CSCCNC(=O)c1ccc(C(C)(C)C)cc1	0.063	-0.83	73*	-1.8	73*	7
COCCNC(=O)c1ccccc1NC(=O)COc1ccccc1	2.1*	-1.1	-6	2.3	-3	8
O=C(C1CC(c2ccc(F)cc2)=NO1)N1CCCCC1 (stereo not given)	0.77	0.23	55*	-0.78	18	5
O=C(N/N=C/C(Br)=C/c1ccccc1)c1cc(-c2ccco2)[nH]n1	.	.	.	.	.	102*
CCOc1ccc(OCC)c(NC(=O)CN(c2ccc(C)cc2)S(=O)(=O)c2c(C)noc2C)c1	-0.74	-1.3	5	4.7*	10	-4
SMILES	M1 antagonist	M1 agonist	SF-1 act	D1 allo mod	RORa activator	HePTP inh
O=S(=O)(c1cccs1)N1CN(CC2CCCO2)c2nc3ccccc3nc21 (stereo not given)	-0.1	0.053	19	.	14	6
CC(C)C(=O)Nc1ccc(NC(=O)c2cc3ccccc3o2)cc1	-0.18	-0.085	24	.	59*	9
CCNc1nc(N)nc(Oc2ccc(C(=O)OC)cc2)n1	0.0086	0.069	44	2.4	56*	-2
O=c1cc(-c2cc(O)c3c(O)c4ccccc4c(O)c3c2O)c(=O)c2c(=O)c3ccccc3c(=O)c1=2	.	.	.	.	.	84*
Cc1cc(CNC(=O)Cc2c(F)cccc2Cl)nn1C	0.02	-1.1	19	0.57	-6	-9
CC(C)c1ccc(N2C(=O)NC(=O)/C(=C/c3cn(C)c4ccccc34)C2=O)cc1	.	.	.	.	.	-4
CC1(CC(=O)O)C(=O)N=C2C=CC=CN21 (stereo not given)	0.094	-0.0014	16	0.038	-7	6
CCOc1nc(-c2ccccc2)ccc1-c1noc(-c2ccncc2)n1	-0.025	-0.27	1	-0.039	-17	5
COc1ccc2nc(NC(=O)c3ccc(C)c(C)c3)sc2c1	.	.	.	.	.	5
